Only some compounds are listed: those with a hit (about 5.1% of all), similar ones and a draw of the others.
STAT3 act: STAT3 signaling activation; U3A cells, IL-6 STAT3-luciferase reporter, luminescence; 100% = signal with IL-6 EC80 alone; activation (% of control), % at 5.6 µM; 0.91% of 190,000 active; AID 871;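 active = activation above the screen-wide mean of compound activation plus 3 SD, cut at about 130% in these data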;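 note: 0% = background luminescence of wells with medium and substrate only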
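Material: STAT3-luciferase reporter U3A cells. Controls: IL-6-treated wells, 100% activation. Read-out: % activation versus median of IL-6-stimulated wells. Probe or stimulus: IL-6 stimulus at 33 ng/mL final. Timing: compound 1 h, then IL-6 6 h at 37 °C. Signal: reporter luminescence signal.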
STAT1 activator: STAT1 signaling activation; NIH 3T3 STAT1-luciferase reporter, IFN-gamma, luminescence; 100% = IFN-gamma alone, no compound; activation (% of control), % at 5.5 µM; 2.6% of 200,000 active; AID 932;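 active = activation above the screen-wide mean activation plus 3 SD, cut at about 130% in these data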;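 note: raw ratio to IFN-gamma control signal so 100% means no change and 0% no light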
APP 5'UTR act: APP 5'UTR luciferase reporter activation. SH-SY5Y APP 5'UTR luciferase reporter, luminescence; zero percent = DMSO vehicle wells. activation, % at 2 µM. 1% of 190,000 active. AID 1276;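 active = activation above a set limit, based on mean plus 3 SD of controls, cut at about 140% in these data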
STAT3 inh: reduces IL-6 driven STAT3 reporter signal; U3A cells, IL-6 STAT3-luciferase reporter, luminescence; host cell line lacks STAT1; inhibition, % at 5.5 µM; 0.89% of 190,000 active;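 active = inhibition above the mean inhibition across all screened compounds plus 3 SD, cut at about 44% in these data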;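 note: 0% = DMSO only wells and 100% = 100 µM nifuroxazide control wells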
STAT1 blocker: inhibitors of IFN-gamma induced STAT1 signaling. NIH 3T3 STAT1-luciferase reporter, luminescence. inhibition, % at 5.5 µM. 0.35% of 200,000 active;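 active = inhibition above a set limit, the mean inhibition across all tested compounds plus 3 SD, cut at about 34% in these data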;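 note: 0% = IFN-gamma with DMSO and 100% = IFN-gamma with 300 µM nifuroxazide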
NF-kB expr up: raises NF-kB expression in human neuronal cells. NF-kB reporter expression; active compounds read high. fold change at 12.5 µM. 1.6% of 190,000 active. AID 1239; in the data active = fold change above about 3.3
Active calls of the source: *; . = not tested or not shown.

SMILES | STAT3 act | STAT1 activator | APP 5'UTR act | STAT3 inh | STAT1 blocker | NF-kB expr up
Cc1ccc(NC(=O)c2c(Cl)nc3ccccn23)cc1 | 121.6 | 139.4* | 102.8 | -17.7 | -44.2 | 1.22
CCc1ccc(NC(=O)c2ccccc2SC)cc1 | 100.7 | 129.0* | 46.6 | 7.0 | -33.1 | 1.22
Cc1ccc(S(=O)(=O)NCCC(=O)Nc2nccs2)cc1 | 96.3 | 99.1 | -10.3 | 6.4 | -1.5 | 1.16
Cc1cccc(-c2cc3c(nn2)-c2ccccc2C3=O)c1 | 78.0 | 98.6 | . | 31.3 | 1.5 | 6.9*
C/C(=N\NC(=O)C(=O)Nc1cccc(C(F)(F)F)c1)c1ccc(Cl)s1 | 78.1 | 95.2 | 12.4 | 28.5 | 5.2 | 1.32
CN(C)c1ccc(NC(=O)CCCc2ccccc2)cc1 | 107.2 | 138.2* | 150.3* | -4.3 | -41.7 | 5.41*
COc1ccc(NC(=O)Nc2cc(C)ccc2F)cc1 | 99.2 | 130.5* | 123.2 | 6.5 | -33.5 | 2.57
Cc1cc(-n2c(C)cc(C(=O)CSc3nnc4sc5ccccc5n34)c2C)no1 | 96.3 | 102.1 | 7.2 | 9.7 | -2.4 | 0.95
COC(=O)c1sccc1NC(=O)/C=C/c1ccc(Cl)cc1 | 99.5 | 103.6 | 42.9 | 0.0 | -4.0 | 1.87
O=c1c2ccccc2nnn1CSc1ncnc2ccccc12 | 110.0 | 81.6 | 2.6 | -8.2 | 20.1 | 2.27
c1ccc(COc2ccc(-c3csnn3)cc2)cc1 | 115.0 | 135.7* | 24.1 | -7.0 | -39.7 | 3.18
CC1(C)CC(=O)C(C=NCC2CCN(C(=S)Nc3cccc(Cl)c3)CC2)=C(O)C1 | 99.8 | 101.1 | -2.4 | 4.6 | -2.8 | 1.05
Cc1nn2c3ccccc3nc2c2ccccc12 | 134.4* | 114.8 | -6.1 | -41.0 | -21.0 | 1.13
CCOC(=O)C1CCN(C(=O)CCNC(=O)c2cc(OC)c(OC)c(OC)c2)CC1 | 105.0 | 89.9 | 4.4 | -3.0 | 11.1 | 1.2
O=C(Nc1ccc2c(c1)OCCO2)c1cncc(Br)c1 | 65.8 | 123.6 | 157.3* | 41.8 | -25.6 | 4.88*
O=C(CCc1ccccc1)Nc1ccccc1 | 95.3 | 113.9 | 29.3 | 9.9 | -16.8 | 1.86
O=C(N/N=C/c1ccc(OCc2ccccc2)cc1)c1cccs1 | 110.2 | 140.3* | 4.1 | -9.0 | -44.7 | 1.66
Cc1ccc(NC(=O)c2ccc3snnc3c2)cc1 | 92.9 | 147.1* | 78.4 | 10.1 | -52.0 | 3.06
O=C(/C=C/Nc1ccccc1)c1ccc(Oc2ncccn2)cc1 | 67.7 | 155.6* | 21.5 | 42.6 | -66.4 | 3.54*
O=C(/C=C/c1c(F)cccc1Cl)Nc1nc2ccccc2[nH]1 | 101.5 | 130.1* | 115.0 | 1.1 | -34.2 | 1.41
COc1ccc(C(=O)NCc2nc3ccccc3[nH]2)cc1OC | 94.4 | 104.4 | -5.4 | 12.0 | -4.9 | 1.48
CC1=C(C(=O)c2ccccc2)C(c2ccc(N3CCOCC3)cc2)NC(=O)N1 (configuration not stated) | 104.3 | 97.0 | 36.4 | 0.1 | 4.8 | 0.97
Cc1ccc(-n2c(-c3ccc(Br)cc3)c[n+]3c2CCc2ccc4cccnc4c2-3)cc1 | 42.4 | 65.2 | -2.6 | 74.6* | 39.0* | 1.5
Cc1cc2nc(-c3ccc(SCC(=O)NC(C)C)nc3)[nH]c2cc1C | 106.4 | 128.3 | 56.5 | 1.4 | -29.8 | 1.87
Cc1nn(Cc2c(F)c(F)c(F)c(F)c2F)c(C)c1NC(=O)c1cccc(COc2ccccc2Cl)c1 | 76.3 | 103.9 | 151.4* | 31.6 | -4.4 | 2.08
SMILES | STAT3 act | STAT1 activator | APP 5'UTR act | STAT3 inh | STAT1 blocker | NF-kB expr up
CCCn1nnc(NC(=O)c2cc3ccccc3o2)n1 | 99.5 | 125.3 | 98.2 | 5.4 | -27.4 | 2.79
O=C(NCCSc1ccccc1)c1ccccc1 | 102.4 | 142.2* | 171.4* | 0.0 | -45.7 | 4.69*
CC(=O)c1sc(NC(=O)c2cccc(C)c2)nc1C | 82.7 | 131.0* | 123.9 | 22.0 | -35.1 | 5.55*
O=C(NC(c1ccc(Cl)cc1)c1c(O)ccc2ccccc12)c1ccccc1 (configuration not stated) | 107.7 | 100.0 | -7.8 | -12.0 | 0.0 | 1.07
Cc1ccc(S(=O)(=O)NC2c3cccc4cccc(c34)C2Sc2nc(C)cc(C)n2)cc1 (configuration not stated) | 111.2 | 100.3 | 0.4 | -16.6 | -0.3 | 0.98
O=C(NCCSc1ccccc1)c1cncc(Br)c1 | 110.5 | 110.0 | 36.6 | -8.8 | -10.9 | 2.34

Screening data from PubChem.
